A selection: hits, their analogues and other compounds. The true share with any hit is near 2.1%.
m5-HT2A agonist – mouse Htr2a agonists via beta-arrestin recruitment, primary screen, cell-based, luminescence; 5-hydroxytryptamine receptor 2A (Mus musculus), P35363; activation, % at 7.6 µM; 360,000 compounds, 0.66% hits; CHO-K1 mHTR2A beta-arrestin complementation; percent of 30 µM serotonin response;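 active = activation above a run cutoff, the mean activation of all tested compounds plus 3 SD, cut at about 14% in these data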
CCR6 antag – CCR6 receptor antagonists, primary screen, cell-based, CHO-K1, luminescence, beta-arrestin, uHTS | 340,000 compounds, 0.49% hits | AID 493098, 2011 | CHO-K1 CCR6 PathHunter beta-arrestin, CCL20-stimulated | inhibition, % at 20 µM | C-C chemokine receptor type 6 (Homo sapiens), P51684;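 active = compounds whose inhibition of the agonist-driven luminescence signal at 20 µM reaches about 50%, limit read from the data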;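 note: cells stimulated with CCL20 at 14 nM final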
APJ antagonist – antagonists of human apelin receptor APJ, primary screen, CHO-K1 cells, beta-arrestin complementation, luminescence | AID 2521, 2010 | 330,000 compounds, 0.32% hits | P35414 | inhibition, % at 20 µM;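 active = inhibition above about 40% at 20 µM, limit read from the data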;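 note: cells challenged with 10 nM apelin-13 agonist together with compound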
EBI2 antag – EBI2 receptor antagonists, beta-arrestin recruitment, primary screen, cell-based, luminescence, 7a,25-OHC stimulation, uHTS. inhibition, % at 5 µM. AID 651636, 2012. G-protein coupled receptor 183 (Homo sapiens), P32249. 360,000 compounds, 0.81% hits. 7a,25-OHC stimulated; in the data active = inhibition above about 38%;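 note: enzyme fragment complementation signal reports receptor beta-arrestin coupling in cells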
APJ ag – agonists of human apelin receptor APJ, primary screen, CHO-K1 cells, PathHunter beta-arrestin, luminescence; activation, % at 20 µM; 0% DMSO wells, 100% apelin; P35414; AID 2520, 2010; 330,000 compounds, 0.11% hits;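 active = activation more than six SD over the plate average, tested at 20 µM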
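Material: CHO-K1 APJ beta-arrestin complementation cell line; Input: cell density 1000 per well; Incubation: compound stimulation 90 min at 25 °C, detection 60 min; Signal: luminescence from split beta-galactosidase complementation, Galacton Star/Emerald II substrate; Controls: DMSO-only wells as negative, 10 nM Apelin-13 as positive control.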
CXCR6 inh – CXCR6 receptor inhibitors, primary screen, cell-based, beta-arrestin, luminescence, CHO-K1 PathHunter, 1536-well; C-X-C chemokine receptor type 6 (Homo sapiens), O00574; inhibition, % at 20 µM; 360,000 compounds, 0.36% hits; AID 602244, 2012; in the data active = inhibition above about 34%, passing the limit was not always enough;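 note: antagonist mode with CXCL16 agonist at 10 nM final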
Target sequence (O00574 whole entry, looked up): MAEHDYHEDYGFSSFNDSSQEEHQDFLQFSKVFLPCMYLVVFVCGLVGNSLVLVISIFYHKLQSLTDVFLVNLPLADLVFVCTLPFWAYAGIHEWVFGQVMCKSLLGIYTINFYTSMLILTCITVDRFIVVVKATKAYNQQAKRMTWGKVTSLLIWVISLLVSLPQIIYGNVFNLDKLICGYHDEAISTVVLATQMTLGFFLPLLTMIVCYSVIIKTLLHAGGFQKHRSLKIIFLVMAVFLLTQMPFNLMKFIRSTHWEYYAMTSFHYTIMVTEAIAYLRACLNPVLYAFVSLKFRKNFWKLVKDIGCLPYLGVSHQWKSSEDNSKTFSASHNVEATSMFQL
EBI2 antag conf – EBI2 antagonist hit retest, beta-arrestin, confirmation, cell-based, single concentration, luminescence, 7a,25-OHC stimulation | AID 651997, 2013 | 7a,25-OHC antagonism | shares compounds with EBI2 antag | 2,400 compounds, 29% hits | inhibition, % at 5 µM;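 active = inhibition of at least 50%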
EBI2 agonist – EBI2 agonist activity of antagonist hits, confirmation, counter-screen for EBI2 antagonist project, cell-based, single concentration, agonist mode, luminescence; EBI2-expressing cells, 60 min; 0% vehicle, 100% 7α,25-dihydroxycholesterol control; activation, % at 5 µM; 2,400 tested, under 10 active; shares compounds with EBI2 antag;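 active = activation of at least 50%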
bGal counter – E. coli beta-galactosidase enzyme inhibition, confirmation, counter-screen for EBI2 antagonist project, biochemical, luminescence, single concentration; AID 652176, 2013; 2,400 compounds, 1% hits; shares compounds with EBI2 antag; purified beta-galactosidase, luminescent Galacton Star, 15 min; inhibition, % at 5 µM;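 active = replicate-average signal at least 3 plate SD below neutral wells, shown as high inhibition, flagging enzyme-inhibiting false positives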;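 note: higher means stronger loss of beta-gal luminescence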
A number is an active result; i = inactive; nt = no result given.

SMILES	m5-HT2A agonist	CCR6 antag	APJ antagonist	EBI2 antag	APJ ag	CXCR6 inh	EBI2 antag conf	EBI2 agonist	bGal counter
C[C@@H](C(=O)NCCCCCC(=O)O)n1nnc2ccccc2c1=O	i	i	i	i	i	i	nt	nt	nt
CN(Cc1ccccc1)C(=O)COc1cc(Cl)ccc1Cl	i	i	i	i	i	i	nt	nt	nt
O=C(NC1=C(Nc2ccc(Cl)cc2)C(=O)c2ccccc2C1=O)c1ccccc1	i	i	i	i	i	i	nt	nt	nt
CC(C)(C)SCCNC(=O)COc1ccc(Cl)cc1	i	i	i	i	i	i	nt	nt	nt
Cc1ccc(/C=N/Nc2ccc3c(C(F)(F)F)cc(C(F)(F)F)nc3n2)cc1	i	i	i	54.7	i	i	i	i	i
COc1ccc(CCNC(=O)c2cccc(C(=O)NCCc3ccc(OC)cc3)n2)cc1	i	i	i	50	i	i	i	i	i
CN(C(=O)c1ccc(=O)n(Cc2ccc(Cl)cc2)c1)c1ccccc1	i	i	i	56	i	i	i	i	i
Cc1cc(OCC(=O)N(C)Cc2ccccc2)cc(C)c1Cl	i	i	i	87	i	i	65	i	i
O=C(Cn1cnc2c(NCc3ccccc3)ncnc21)NCCc1cc2ccccc2[nH]1	i	i	nt	i	nt	i	nt	nt	nt
Cc1n[nH]c(=O)nc1NC1CCCCC1	i	i	i	i	i	i	nt	nt	nt
CCc1ccc(S(=O)(=O)/N=C2\C=CC(=O)c3ccccc32)cc1	nt	nt	i	nt	i	nt	nt	nt	nt
COc1cccc(-c2cc(C(=O)N3CCN(C(c4ccccc4)c4ccccc4)CC3)no2)c1	i	i	i	86.8	i	i	80.6	i	i
CS(=O)(=O)c1ccc(C(=O)OCC(=O)N2CCOCC2)cc1[N+](=O)[O-]	i	nt	nt	i	nt	i	nt	nt	nt
CCCCC(C(=O)NC1CCCC1)N(C(=O)c1snc(C(N)=O)c1N)c1ccc(C)cc1 (configuration not stated)	i	i	i	50	i	i	i	i	i
O=C1CC2(CCN(C(=O)COc3ccccc3)CC2)Oc2ccccc21	i	i	i	45.6	i	i	i	i	i
COc1ccc2c3n(nc2c1)CCN=C3c1cc(Cl)c(N)c(Cl)c1	i	i	i	i	i	i	nt	nt	nt
CC(C)(C)OC(=O)N(CCc1ccccc1)Cc1ccc(OCc2cccc(NC(=O)/C=C/c3ccccc3)c2)cc1	i	i	nt	59	nt	i	i	i	i
COc1ccc(CN(Cc2ccc(OC)cc2)S(=O)(=O)c2ccc(-n3cnnn3)c(C)c2)cc1	i	i	i	45	i	i	i	i	i
COc1ccc(NC(=O)c2ccc3c(c2)C(=O)N(CC2CCCO2)C3=O)cc1 (configuration not stated)	i	i	i	80	i	i	i	i	i
COc1ccc(C(=O)N2CC(c3ccc(Cl)cc3)CC2=O)cc1 (configuration not stated)	i	i	i	i	i	i	nt	nt	nt
COCCCn1c2nc3ccccc3nc2c2c(=O)n(Cc3ccc(Cl)cc3)cnc21	i	i	i	i	i	i	nt	nt	nt
CCOc1ccc(NC(=S)Nc2cc(OC)c(Cl)cc2OC)cc1	i	i	i	65	i	i	i	i	i
CC(=O)CSc1nc2ccc(Nc3nc(N4CCOCC4)nc(N4CCOCC4)n3)cc2s1	i	i	i	44.1	i	i	i	i	i
COc1ccc(OC)c(NC(=O)CCN2CCN(c3ccccc3F)CC2)c1	i	i	i	i	i	i	nt	nt	nt
CCC(C(=O)c1ccc2ncccc2c1)c1ccccc1 (configuration not stated)	i	i	i	61	i	i	i	i	i
SMILES	m5-HT2A agonist	CCR6 antag	APJ antagonist	EBI2 antag	APJ ag	CXCR6 inh	EBI2 antag conf	EBI2 agonist	bGal counter
O=C(CSc1nnc(-c2ccncc2)n1Cc1ccccc1)NCCc1ccccc1	i	i	i	53	i	i	i	i	i
CCOC(=O)C1=C(C)NC2=C(C(=O)c3ccccc32)C1c1ccc([N+](=O)[O-])o1 (configuration not stated)	i	i	i	i	i	i	nt	nt	nt
COc1ccc(NC(=O)c2ccc(CN3CCN(c4ccccc4)CC3)cc2)cc1OC	i	i	i	i	i	i	nt	nt	nt
COc1ccccc1N(C(=O)c1ccncc1)c1nc(-c2ccc([N+](=O)[O-])cc2)cs1	i	i	i	55.1	i	i	74.2	i	i
CC(=NNC(=S)Nc1ccccc1)c1ccccn1	i	nt	nt	i	nt	i	nt	nt	nt
O=C(C1CCN(S(=O)(=O)c2cccc3cccnc23)CC1)N1CC=C(c2ccccc2)CC1	nt	nt	i	nt	i	nt	nt	nt	nt
CCOc1ccc(C(=O)Nc2cc(C)c3c(=O)oc4ccccc4c3n2)cc1	i	i	i	i	i	i	nt	nt	nt
COc1ccc(C(=O)/C=C2\C(=O)Nc3ccc(Br)cc32)cc1	i	i	nt	77.9	nt	i	70.1	i	i
COc1ccc(OC)c(S(=O)(=O)N2CCN(CC(O)COc3ccccc3)CC2)c1 (configuration not stated)	i	i	i	46.3	i	i	i	i	i
CCOCC(=O)N(CC)Cc1ccccc1	i	i	i	i	i	i	nt	nt	nt
Cc1ccc(CNC(=O)CCNS(=O)(=O)c2cccc3nsnc23)cc1	i	i	i	i	i	i	nt	nt	nt
CCOC(=O)N1CCC(c2cc(=O)n3[nH]ccc3n2)CC1	i	i	i	i	i	i	nt	nt	nt
CS(=O)(=O)N1CCc2cc(C(=O)Nc3ccccc3Cl)ccc21	i	i	i	i	i	i	nt	nt	nt
